Source: ChEMBL document CHEMBL4251750, “Structural Insights of Benzenesulfonamide Analogues as NLRP3 Inflammasome Inhibitors: Design, Synthesis, and Biological Characterization” (J Med Chem, 2018)
The source made the active and inactive calls. The calls are words filed in the database; no cut-off is given here.

Key:
[1] = biological target: T1, NACHT, LRR and PYD domains-containing protein 3 (Mus musculus, UniProt Q8R4B8); assay: Inhibition of NLRP3 in mouse J774A.1 cells assessed as reduction in LPS-stimulated IL-1beta levels pre-incubated with LPS for 4.5 hrs followed by incubation for 30 mins in presence of ATP and measured after 30 mins by ELISA; type: cell-based
[2] = biological target: T1, NACHT, LRR and PYD domains-containing protein 3; assay: Inhibition of NLRP3 in mouse BMDM assessed as reduction in LPS-stimulated IL-1beta levels pre-incubated with LPS for 4.5 hrs followed by incubation for 30 mins in presence of ATP and measured after 30 mins by ELISA; type: cell-based
Summary of the method: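 J774A.1 cells (DMEM, 10% FBS; 1 × 10⁵/well, plated 24 h) or bone marrow derived macrophages primed with E. coli 0111:B4 LPS (final 1 µg/mL) for 4.5 h. Compound and ATP (5 mM) then added together for 30 min. Supernatant IL-1β by mouse ELISA.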

Mus musculus [3] = assay: In-vivo inhibition of NLRP3 inflammasome in C57BL/6 mouse assessed as reduction in LPS-induced IL-1beta levels at 0.5 mg/kg, ip pre-treated for 1 hr followed by LPS stimulation for 2.5 hrs by ELISA; type: functional, organism-based
Summary of the method: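 C57BL/6 mice dosed with compound or vehicle, then 1 h later given LPS 20 mg/kg i.p. (PBS control). Serum IL-1β measured by ELISA 2.5 h after LPS.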

[4] = biological target: NACHT, LRR and PYD domains-containing protein 3 (Mus musculus) (UniProt Q8R4B8); assay: Ratio of IC50 for LPS/ATP-induced NLRP3-mediated IL1beta release in mouse J774A.1 cells to IC50 for LPS/ATP-induced NLRP3-mediated IL1beta release in mouse BMDM; type: cell-based
Mus musculus [5] = assay: (§1) Cognition enhancement activity in double APP/PS1 transgenic Alzheimer's disease C57BL/6 mouse model assessed as increase in time spent in goal quadran at 100 mg/kg, ip administered as single daily dose at 5 times per week for first 1 week followed by oral administration as single daily dose at 5 times per week for next 7 weeks by Morris water maze test relative to control; type: functional, organism-based
Summary of the method: (§2)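 APP/PS1 female transgenic mice (B6C3-Tg APPswe/PSEN1dE9) and matching WT females, randomized at 7 months (WT vehicle n=4, treated n=6; Tg vehicle n=5, treated n=7). Daily i.p. (10% DMSO with PEG-100) for 5 days, then oral (2% DMSO in corn oil) once daily weekdays for 7 weeks. Afterwards tested by novel object recognition (discrimination index) and Morris water maze (4-day fixed-platform latency trials, then probe trial).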

Mus musculus [6] = assay: Cardioprotective activity in 30 mins coronary artery ligated I/R AMI ICR mouse model assessed as reduction in infract size at 30 mg/kg, po measured at 24 hrs post surgery by TTC-staining based assay; type: functional, organism-based
Summary of the method: (§3)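 ICR mice (8-12 weeks) were anesthetized with pentobarbital (50-70 mg/kg) and intubated, then underwent left thoracotomy and pericardiectomy. The proximal left coronary artery was ligated for 30 min or 75 min and released. Compound or vehicle was given at 0.1 mL, with n=6 per group. At 24 h after ischemia, viable myocardium was stained with TTC to measure infarct size.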

Mus musculus [7] = assay: as §1, with “decrease” for “increase”, “latency to find” for “time spent in”, “platform” for “quadran”; type: functional, organism-based; summary of the method: as §2
Mus musculus [8] = assay: Cardioprotective activity in 30 mins coronary artery ligated I/R AMI ICR mouse model assessed as reduction in troponin-1 levels at 30 mg/kg, po measured at 24 hrs post surgery by ELISA; type: functional, organism-based
Summary of the method: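 ICR mice (8-12 weeks) under pentobarbital anaesthesia, intubated; left thoracotomy, pericardiectomy, proximal left coronary artery ligated 30 min then released. Compound or matched vehicle (0.1mL), n=6 per group.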

Mus musculus [9] = assay: Cardioprotective activity in 75 mins coronary artery ligated I/R AMI ICR mouse model assessed as reduction in infract size at 30 mg/kg, po measured at 24 hrs post surgery by TTC-staining based assay; type: functional, organism-based; summary of the method: as §3
Mus musculus [10] = assay: as §1, with “Effect on cognition” for “Cognition enhancement”, “wild type” for “double APP/PS1 transgenic Alzheimer's disease”, “mouse” for “mouse model”, “decrease” for “increase”; type: ADME, organism-based; details: in vivo; summary of the method: as §2
Mus musculus [11] = assay: as §1, with “discrimination index” for “increase in time spent in goal quadran”, “novel object recognition” for “Morris water maze”; type: functional; summary of the method: as §2

T1 sequence (Q8R4B8 whole entry, the tested form may be a part): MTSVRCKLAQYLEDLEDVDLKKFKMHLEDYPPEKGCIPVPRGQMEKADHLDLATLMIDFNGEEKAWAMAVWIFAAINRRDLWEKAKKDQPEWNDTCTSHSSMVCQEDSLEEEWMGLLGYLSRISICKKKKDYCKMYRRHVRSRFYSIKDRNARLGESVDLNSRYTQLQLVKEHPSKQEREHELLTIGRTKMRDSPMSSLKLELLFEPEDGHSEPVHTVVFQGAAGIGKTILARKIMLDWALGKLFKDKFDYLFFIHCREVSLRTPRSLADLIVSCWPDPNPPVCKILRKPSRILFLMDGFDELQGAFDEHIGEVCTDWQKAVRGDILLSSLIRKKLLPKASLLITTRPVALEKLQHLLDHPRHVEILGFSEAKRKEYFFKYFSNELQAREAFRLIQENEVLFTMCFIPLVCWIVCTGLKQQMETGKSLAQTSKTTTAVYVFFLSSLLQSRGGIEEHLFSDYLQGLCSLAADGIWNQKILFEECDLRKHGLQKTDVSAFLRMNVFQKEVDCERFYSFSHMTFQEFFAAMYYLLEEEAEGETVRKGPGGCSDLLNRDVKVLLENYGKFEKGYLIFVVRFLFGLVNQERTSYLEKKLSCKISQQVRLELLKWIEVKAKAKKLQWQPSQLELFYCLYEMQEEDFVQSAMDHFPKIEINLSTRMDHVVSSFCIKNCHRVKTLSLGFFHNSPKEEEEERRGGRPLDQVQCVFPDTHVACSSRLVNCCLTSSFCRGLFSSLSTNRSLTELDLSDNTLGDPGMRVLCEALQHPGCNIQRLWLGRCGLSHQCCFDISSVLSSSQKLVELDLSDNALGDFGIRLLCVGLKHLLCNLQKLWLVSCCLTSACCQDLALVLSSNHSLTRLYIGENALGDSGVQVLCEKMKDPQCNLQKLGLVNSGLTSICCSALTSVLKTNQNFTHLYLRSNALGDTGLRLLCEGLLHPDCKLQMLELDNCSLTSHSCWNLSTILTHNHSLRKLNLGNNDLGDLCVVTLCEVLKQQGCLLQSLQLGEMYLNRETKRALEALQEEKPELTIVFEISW
NACHT, LRR and PYD domains-containing protein 3 (Mus musculus), sequence (Q8R4B8 whole entry, the tested form may be a part): as above

Structure (SMILES)	IC50 [1] [nM]	further results
CNS(=O)(=O)c1ccc(CCNC(=O)c2cc(Cl)ccc2O)cc1	10500	
CCCCNS(=O)(=O)c1ccc(CCNC(=O)c2cc(Cl)ccc2OC)cc1	970	
CNS(=O)(=O)c1ccc(CCNC(=O)c2ccccc2OC)cc1	17100	
COc1ccc(CNS(=O)(=O)c2ccc(CCNC(=O)c3cc(Cl)ccc3OC)cc2)cc1	420	IC50 [2]: 360 nM; inhibition (Mus musculus [3]): Active
CCCN(CCC)S(=O)(=O)c1ccc(CCNC(=O)c2cc(Cl)ccc2OC)cc1	1400	
CNS(=O)(=O)c1ccc(CCNC(=O)c2c(Cl)cccc2OC)cc1	44400	
CNS(=O)(=O)c1ccc(CCNC(=O)c2ccccc2)cc1	147000	
COc1ccc(Cl)cc1C(=O)NCCc1ccc(S(=O)(=O)NCCc2ccccc2)cc1	810	
COc1ccc(Cl)cc1C(=O)NCCc1ccc(S(=O)(=O)NCc2ccc(Cl)cc2)cc1	1500	
COc1ccc(Cl)cc1C(=O)NCCc1ccc(S(=O)(=O)N2CCNCC2)cc1	3400	
COc1ccc(Cl)cc1C(=O)NCCc1ccc(S(=O)(=O)N2CCCCC2)cc1	5010	
CNS(=O)(=O)c1ccc(CCCCNC(=O)c2cc(Cl)ccc2OC)cc1	1740	
COc1ccc(Cl)cc1C(=O)NCCc1ccc(S(=O)(=O)NCc2ccc(O)cc2)cc1	630	
CNS(=O)(=O)c1ccc(CCCNC(=O)c2cc(Cl)ccc2OC)cc1	2030	
COc1ccc(Cl)cc1C(=O)NCCc1ccc(S(=O)(=O)Nc2ccccc2)cc1	2080	
CNS(=O)(=O)c1ccc(CCNC(=O)c2cccc(Cl)c2OC)cc1	31800	
CNS(=O)(=O)c1ccc(CCNC(=O)c2ccc(Cl)cc2OC)cc1	18000	
CCCCN(CCCC)S(=O)(=O)c1ccc(CCNC(=O)c2cc(Cl)ccc2OC)cc1	550	IC50 [2]: 120 nM; Ratio IC50 [4]: 4; inhibition (Mus musculus [3]): Active
COc1ccc(Cl)cc1C(=O)NCCc1ccc(S(=O)(=O)N2CCOCC2)cc1	3440	
COc1ccc(Cl)cc1C(=O)NCCc1ccc(S(=O)(=O)NCc2ccccc2)cc1	1310	
CNS(=O)(=O)c1ccc(CCNC(=O)c2cc(Cl)ccc2OC)cc1		Activity (Mus musculus [5]): Active; Activity (Mus musculus [6]): Active; Activity (Mus musculus [7]): Active; Activity (Mus musculus [8]): Active; Activity (Mus musculus [9]): Active; Activity (Mus musculus [10]): Non-Toxic; Activity (Mus musculus [11]): <50%
COc1ccc(Cl)cc1C(=O)NCCc1ccc(S(=O)(=O)N2CCC2)cc1	1660	
CNS(=O)(=O)c1ccc(CCNC(=O)c2ccc(OC)c(Cl)c2)cc1	32800	
CCCNS(=O)(=O)c1ccc(CCNC(=O)c2cc(Cl)ccc2OC)cc1	1640	
COc1ccc(Cl)cc1C(=O)NCCc1ccc(S(=O)(=O)N2CCCC2)cc1	3530	
COc1ccc(Cl)cc1C(=O)NCCc1ccc(S(=O)(=O)NCc2ccc(C(F)(F)F)cc2)cc1	1900	
CNS(=O)(=O)c1ccc(CCNC(=O)c2cc(Cl)cc(OC)c2)cc1	5830	
CCN(CC)S(=O)(=O)c1ccc(CCNC(=O)c2cc(Cl)ccc2OC)cc1	2010	
CNS(=O)(=O)c1ccc(CCNC(=O)c2cccc(Cl)c2)cc1	13400	
